# Experimental data from different studies.
# Compare with care: the assays were run in different laboratories.
# Target: Rho-associated protein kinase 2 (ROCK2, Homo sapiens, UniProt O75116)
Structure (SMILES),read-out,action,technique,concentration,quantity,result
Fc1cccc(-n2cnc3c(NCc4nc5c(F)c(F)ccc5[nH]4)nc(N4CCOCC4)nc32)c1,binding,,competition with immobilised ligand,10 µM,binding vs control,54%
COc1cc2ncnc(Nc3ccc(Oc4ccccc4)cc3C)c2cc1OC,enzyme activity,inhibitor,,1 µM,inhibition,1%
CCCOc1ccc(OC)c(F)c1C(=O)c1ccc(C(=O)N[C@@H]2CNC[C@H]2NC(=O)c2ccc3[nH]ncc3c2)cc1,enzyme activity,inhibitor,,0.5 µM,remaining activity,6%
FC(F)(F)c1ccc2c(c1)nc(-c1cccnc1)n2C1CC1,cell-free assay,,competition with immobilised ligand,1 µM,remaining binding,100%
C[C@@H](N)[C@H]1CC[C@H](C(=O)Nc2ccncc2)CC1,cell-free assay,,,0.5 µM,remaining signal,26.3%
Nc1ncnc2occ(-c3ccc(NC(=O)Nc4cc(C(F)(F)F)ccc4F)cc3)c12,cell-free assay,inhibitor,,20 µM,remaining signal,0%
Cc1cc(NC(=O)c2cccc3cc(-c4cccc5[nH]nc(N)c45)ccc23)ccc1F,enzyme activity,inhibitor,,0.1 µM,activity vs control,98%
CC(=O)C1=C(C)N(c2cccc(C(F)(F)F)c2)C(=O)N[C@@H]1c1ccc(C#N)nc1,cell-free assay,,competition with immobilised ligand,1 µM,remaining binding,86.1%
O=C1NC(=O)c2cc(Nc3ccc(F)cc3)c(Nc3ccc(F)cc3)cc21,cell-free assay,,,0.5 µM,remaining signal,92.8%
CN(C)CC#Cc1ccc(OCCCc2sc(N3CCc4cccc(C(=O)Nc5nc6ccccc6s5)c4C3)nc2C(=O)O)c(F)c1,cell-free assay,,competition with immobilised ligand,1 µM,remaining binding,100%
Cc1ccc(Nc2nccc(N(C)c3ccc4c(C)n(C)nc4c3)n2)cc1S(N)(=O)=O,enzyme activity,inhibitor,,10 µM,inhibition,-27%
CC(C)(C)c1nc(-c2cccc(NS(=O)(=O)c3c(F)cccc3F)c2F)c(-c2ccnc(N)n2)s1,enzyme activity,inhibitor,radiometric,1 µM,remaining activity,103%
O=C(NCc1ncc(C(F)(F)F)cc1Cl)c1ccc2c(c1)C1(CCS(=O)(=O)CC1)[C@H](C1CC1)N2S(=O)(=O)c1ccc(F)cc1,cell-free assay,,competition with immobilised ligand,1 µM,remaining binding,95%
Cc1sc(C(=O)NC2COC2)cc1-n1cc(NC(=O)Nc2c(F)cccc2Cl)cn1,enzyme activity,inhibitor,,10 µM,remaining activity,93.6%
COc1cc(Cl)c(C(=O)N[C@@H](CN[C@H]2CC[C@@H](N)CC2)Cc2ccc(C#N)cc2)cc1-c1ccc(CN[C@H](C)c2ccc(C)cc2)o1,enzyme activity,inhibitor,,1 µM,remaining activity,96%
Cn1cnc(Br)c1C1=CN(c2ncnc3[nH]cnc23)CCS1,enzyme activity,inhibitor,radiometric,50 nM,inhibition,18.6%
O=C(Nc1cnn(-c2csc(C(=O)NC3COC3)c2)c1)Nc1c(F)cccc1Cl,enzyme activity,inhibitor,,5 µM,remaining activity,107%
CN(C(=O)c1ccccc1)c1cc(N(C)c2ccc3c(c2)CCc2ccc(C(=O)NCCN4CCOCC4)cc2C3=O)ccc1F,cell-free assay,,competition with immobilised ligand,1 µM,remaining binding,100%
Cc1ccc(C(=O)Nc2ccc(CN3CCN(C)CC3)c(C(F)(F)F)c2)cc1C#Cc1cnc2cccnn12,enzyme activity,inhibitor,,23.5 nM,remaining activity,89%
CCN(CC)c1ccc(C2=NNC(=O)CC2C)cc1[N+](=O)[O-] (stereo not drawn),enzyme activity,inhibitor,,10 µM,remaining activity,99%
FC(F)c1nc2ccccc2n1-c1nc(N2CCOCC2)nc(N2CCOCC2)n1,enzyme activity,inhibitor,,10 µM,remaining activity,85%
O=C1NC(c2ccccn2)Sc2ccccc21 (stereo not drawn),cell-free assay,,competition with immobilised ligand,1 µM,remaining binding,67%
CC(C)(O)[C@H]1CC[C@H](Nc2ccc3ncc(-c4cccc(C(F)(F)F)c4)n3n2)CC1,enzyme activity,inhibitor,,1 µM,remaining activity,92.8%
Cc1ccc(-n2nc(C(C)(C)C)cc2NC(=O)Nc2ccc(OCCN3CCOCC3)c3ccccc23)cc1,enzyme activity,inhibitor,,10 µM,inhibition,-3%
CNC(=O)c1cc(Oc2ccc(NC(=O)Nc3ccc(Cl)c(C(F)(F)F)c3)cc2)ccn1,enzyme activity,inhibitor,,10 µM,inhibition,38%
NS(=O)(=O)c1cc(NC(=O)C2(c3ccccc3Cl)CC2)ccc1Oc1cccc(Cl)c1,cell-free assay,,competition with immobilised ligand,1 µM,remaining binding,100%
Cn1cncc1C1=CN(c2ncnc3[nH]cnc23)CCS1,enzyme activity,inhibitor,radiometric,2 µM,inhibition,93.3%
Cc1c(NC(=O)c2cc(C(N)=O)nc3cc(F)ccc23)c(C(F)(F)F)nn1Cc1ccc(C(C)(C)C)cc1,cell-free assay,,competition with immobilised ligand,1 µM,remaining binding,100%
COc1cc(Nc2cnc(C#N)c(O[C@H](C)CN(C)C)n2)ncc1-c1cnn(C)c1,enzyme activity,inhibitor,radiometric,1 µM,remaining activity,92%
Nc1nc(NC2CCCCC2)sc1C(=O)c1ccccc1,enzyme activity,inhibitor,,10 µM,remaining activity,97%
CC/C(=N\NC(=O)C(C)Nc1ccccc1)c1ccc(O)c(C)c1O (stereo not drawn),enzyme activity,inhibitor,,0.1 µM,inhibition,25.7%
O=C(CSc1nc2nccnc2c(=O)n1CCc1ccccc1)Nc1nccs1,enzyme activity,inhibitor,,10 µM,inhibition,2%
c1ccc2c(-c3ccncc3)c[nH]c2c1,cell-free assay,,,0.5 µM,remaining signal,71.9%
Cc1cnc(NC2CCOCC2)nc1-n1cnc(C(=O)NC(CN)c2cc(F)cc(Cl)c2)c1 (stereo not drawn),enzyme activity,inhibitor,radiometric,1 µM,remaining activity,25%
CCN(CC)CCNC(=O)c1c(C)[nH]c(/C=C2\C(=O)Nc3ccc(F)cc32)c1C,cell-free assay,,,0.5 µM,remaining signal,72.1%
CNCc1ccc(-c2cc(-c3nc(-c4ccc(S(=O)(=O)C(C)C)cc4)cnc3N)on2)cc1,enzyme activity,inhibitor,,0.4 µM,inhibition,0%
